Experimental data from ChEMBL document CHEMBL4152258, “Identification of chalcone-based antileishmanial agents targeting trypanothione reductase” (Eur J Med Chem, 2018).
Active and inactive are the calls of the source. The rule behind the calls is not given here.

Experiments:
Leishmania donovani [1] = assay: Antileishmanial activity against promastigote stage of Leishmania donovani MHOM/NP/02/BPK282/0c14 assessed as parasite growth inhibition up to 40 uM after 72 hrs by Alamar blue assay; type: functional, organism-based
Summary of the method: (§1)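 Late log/stationary promastigotes were seeded at 10^6/mL in HOMEM with 20% FBS and exposed to compounds at 40–1.6 µM for 72 h at 26 °C, from 8 mM DMSO stocks. AlamarBlue was then added for 24 h at 26 °C, and absorbance was read at 550 and 630 nm. Runs were in duplicate. IC50/72h is the mean of two independent determinations.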

Leishmania donovani [2] = assay: Antileishmanial activity against promastigote stage of Leishmania donovani MHOM/NP/02/BPK282/0c14 assessed as parasite growth inhibition after 72 hrs by Alamar blue assay; type: functional, organism-based; conditions: MHOM/NP/02/BPK282/0c14, 72 h; summary of the method: as §1
[3] = Cytotoxicity against African green monkey Vero cells after 72 hrs by Alamar blue assay; type: cell-based; conditions: chlorocebus sabaeus
Summary of the method: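 Vero cells were seeded at 10^5/mL in MEM with 10% FBS and exposed to compounds up to 600 µM for 72 h at 37 °C, 5% CO2. AlamarBlue was added for 24 h at 37 °C, with absorbance read at 550 and 630 nm. Duplicates. CC50/72h determined.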

[4] = Selectivity index, ratio of CC50 for African green monkey Vero cells to IC50 for Leishmania donovani MHOM/NP/02/BPK282/0c14; type: toxicity; conditions: read-out: Ratio CC50/IC50
Summary of the method: (§2)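 Selectivity index calculated as CC50/72h in Vero (16) or THP-1 (17) cells divided by IC50/72h against L. donovani promastigotes.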

[5] = Selectivity index, ratio of CC50 for human THP1 cells to IC50 for Leishmania donovani MHOM/NP/02/BPK282/0c14; type: toxicity; conditions: THP-1 cells, read-out: Ratio CC50/IC50; summary of the method: as §2
[6] = Cytotoxicity against human THP1 cells after 72 hrs by Alamar blue assay; type: cell-based; conditions: THP-1 cells
Summary of the method: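 THP-1 cells were seeded at 10^5 cells/mL in RPMI-1640 with 10% FBS and adhered with 0.1 µM PMA, then exposed to compounds for 72 h at 37 °C, 5% CO2. AlamarBlue was added for 24 h at 37 °C, with absorbance read at 550 and 630 nm. Duplicates. CC50/72h determined.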

[7] = Competitive inhibition of Leishmania spp. trypanothione reductase in presence of 75 to 400 uM TS2 by Dixon plot analysis; design: species or system Leishmania sp.
Summary of the method: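 Recombinant L. infantum TR at 40 nM was equilibrated for 2 min at 25 °C with TS2 (75–400 µM) and inhibitor (30 nM–1 µM). The reaction was started with 40 µM NADPH, and NADPH oxidation was followed as A340 decrease (ε 6,222 M−1 cm−1). A Dixon plot was built by linear regression of reciprocal fitted rates against inhibitor concentration.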

[8] = Ratio of IC50 for amastigote stage of Leishmania donovani MHOM/NP/02/BPK282/0c14 to Ki for Leishmania spp. trypanothione reductase
[9] = Ratio of IC50 for promastigote stage of Leishmania donovani MHOM/NP/02/BPK282/0c14 to Ki for Leishmania spp. trypanothione reductase
[10] = Safety index, ratio of test compound CC50 to amphotericin B CC50 for African green monkey Vero cells; type: ADME, cell-based; conditions: chlorocebus sabaeus
Leishmania donovani [11] = assay: Antileishmanial activity against amastigote stage of Leishmania donovani MHOM/NP/02/BPK282/0c14 infected in human THP1 cells assessed as parasite growth inhibition after 72 hrs by Giemsa staining-based assay; type: functional, organism-based; conditions: MHOM/NP/02/BPK282/0c14, THP-1, 72 h
Summary of the method: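 THP-1 cells at 10^5 cells/mL differentiated with 0.1 µM PMA for 48 h at 37 °C, 5% CO2, then infected with stationary-phase promastigotes. After 24 h, compounds were added at 40–1.5 µM for 72 h. Wells were Giemsa-stained, and the infectivity index (% infected macrophages × mean amastigotes per macrophage) was counted on ≥100 cells in duplicate cultures. IC50/72h determined.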

[12] = Safety index, ratio of test compound CC50 to amphotericin B CC50 for human THP1 cells; type: ADME, cell-based; conditions: THP-1 cells
Leishmania sp. = assay: Potency index, ratio of Sb3+ Ki to test compound Ki for Leishmania spp. trypanothione reductase
Leishmania tropica = assay: Antileishmanial activity against promastigote stage of Leishmania tropica MHOM/SU/74/K27 assessed as parasite growth inhibition after 72 hrs by Alamar blue assay; type: functional, organism-based; conditions: MHOM/SU/74/K27, 72 h; summary of the method: as §1
[13] = Binding affinity to Leishmania spp. trypanothione reductase by surface plasmon resonance analysis; design: species or system Leishmania sp.
Summary of the method: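 Recombinant L. infantum TR was amine-coupled to ~2000 RU on a carboxyl sensor chip. Analytes in HBS pH 7.4 + 1% DMSO were given as FastStep serial doubling injections from 1.56 to 100 µM, followed by dissociation after 100 s. A protein-free surface served as control. Sensorgrams are averages of three experiments. KD came from Scatchard plots and a global 1:1 binding fit.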

Leishmania infantum = assay: Antileishmanial activity against promastigote stage of Leishmania infantum MHOM/TN/80/IPT1 assessed as parasite growth inhibition after 72 hrs by Alamar blue assay; type: functional, organism-based; conditions: MHOM/TN/80/IPT1, 72 h; summary of the method: as §1
Leishmania major = assay: Antileishmanial activity against promastigote stage of Leishmania major MHOM/SU/73/5-ASKH assessed as parasite growth inhibition after 72 hrs by Alamar blue assay; type: functional, organism-based; summary of the method: as §1

Row | Compound | growth inhibition (GI) (Leishmania donovani [1]) | IC50 (Leishmania donovani [2]) [µM] | CC50 at 72 h [3] [µM] | selectivity ratio [4] | selectivity ratio [5] | CC50 at 72 h [6] [µM] | further results
1 | COc1cc(OCC=C(C)C)ccc1C(=O)/C=C/c1ccc(NC(C)=O)cc1 | inactive | – | – | – | – | – | –
2 | C#CCOc1ccc(C(=O)/C=C/c2ccc(OC)cc2)c(OCC#C)c1 | inactive | – | – | – | – | – | –
3 | C#CCOc1ccc(C(=O)/C=C/c2cccnc2)c(O)c1 | – | 17.5 | 40 | 2.3 | 1.4 | 25 | –
4 | C#CCOc1ccc(C(=O)/C=C/c2cccnc2)c(OCC#C)c1 | – | 4 | 6 | 1.5 | 3.8 | 15 | –
5 | COc1cc(OCC=C(C)C)ccc1C(=O)/C=C/c1ccccc1 | – | 15 | 50 | 3.3 | 3.3 | 50 | –
6 | C[C@@H]1[C@H](O)[C@@H](C)/C=C/C=C/C=C/C=C/C=C/C=C/C=C/[C@H](O[C@@H]2O[C@H](C)[C@@H](O)[C@H](N)[C@@H]2O)C[C@@H]2O[C@](O)(C[C@@H](O)C[C@@H](O)[C@H](O)CC[C@@H](O)C[C@@H](O)CC(=O)O[C@H]1C)C[C@H](O)[C@H]2C(=O)O [AMPHOTERICIN B] | – | 0.3 | 200 | 666 | 666 | 200 | –
7 | C#CCOc1ccc(C(=O)/C=C/c2ccc([N+](=O)[O-])cc2)c(OCC#C)c1 | inactive | – | – | – | – | – | –
8 | CC(C)=CCOc1ccc(C(=O)/C=C/c2cccnc2)c(O)c1 | – | 8.5 | 210 | 24.7 | 11.8 | 100 | –
9 | COc1cc(OCC=C(C)C)ccc1C(=O)/C=C/c1ccncc1 | – | 10.5 | 16 | 1.5 | 1.5 | 16 | –
10 | C#CCOc1ccc(C(=O)/C=C/c2ccncc2)c(OC)c1 | – | 4 | 20 | 5 | 4 | 16 | –
11 | C#CCOc1ccc(C(=O)/C=C/c2cc(OC)c(OC)c(OC)c2)c(OCC#C)c1 | inactive | – | – | – | – | – | –
12 | CC(C)=CCOc1ccc(C(=O)/C=C/c2ccncc2)c(O)c1 | – | 5 | 40 | 8 | 3.2 | 16 | –
13 | CC(C)=CCOc1ccc(C(=O)/C=C/c2ccccc2)c(O)c1 | inactive | – | – | – | – | – | –
14 | C#CCOc1ccc(C(=O)/C=C/c2cccnc2)c(OC)c1 | – | 9.5 | 15 | 1.6 | 1.7 | 16 | –
15 | COc1ccc(/C=C/C(=O)c2ccc(OCC=C(C)C)cc2OC)cc1OC | inactive | – | – | – | – | – | –
16 | C#CCOc1ccc(C(=O)/C=C/c2ccc(Br)cc2)c(OCC#C)c1 | – | 15 | 420 | 28 | 1.6 | 25 | –

Row | Compound | growth inhibition (GI) (Leishmania donovani [1]) | IC50 (Leishmania donovani [2]) [µM] | CC50 at 72 h [3] [µM] | selectivity ratio [4] | selectivity ratio [5] | CC50 at 72 h [6] [µM] | further results
17 | COc1cc(OCC=C(C)C)ccc1C(=O)/C=C/c1ccc([N+](=O)[O-])cc1 | – | 3 | 600 | 200 | 200 | 600 | Ki [7]: 450 nM; Ratio [8]: 30; Ratio [9]: 6; selectivity ratio [10]: 3; IC50 (Leishmania donovani [11]): 14 µM; selectivity ratio [12]: 3; Ratio Ki (Leishmania sp.): 3; IC50 (Leishmania tropica): 5.2 µM; Kd [13]: 600 nM; IC50 (Leishmania infantum): 1600 nM; IC50 (Leishmania major): 3.3 µM
18 | C#CCOc1ccc(C(=O)/C=C/c2ccc(OC)c(OC)c2)c(OCC#C)c1 | inactive | – | – | – | – | – | –
19 | COc1cc(OCC=C(C)C)ccc1C(=O)/C=C/c1cccnc1 | – | 10.5 | 22 | 2 | 3.8 | 40 | –
20 | C#CCOc1ccc(C(=O)/C=C/c2cc(OC)c(OC)c(OC)c2)c(OC)c1 | inactive | – | – | – | – | – | –
21 | COc1cc(OCC=C(C)C)ccc1C(=O)/C=C/c1ccc(Br)cc1 | – | 16 | 600 | 37.5 | 6.3 | 100 | –
22 | C#CCOc1ccc(C(=O)/C=C/c2ccncc2)c(OCC#C)c1 | – | 7 | 10 | 1.4 | 1.6 | 11 | –
23 | C#CCOc1ccc(C(=O)/C=C/c2ccc(OC)c(OC)c2)c(OC)c1 | inactive | – | – | – | – | – | –
24 | C#CCOc1ccc(C(=O)/C=C/c2ccc([N+](=O)[O-])cc2)c(OC)c1 | inactive | – | – | – | – | – | –
25 | COc1cc(OCC=C(C)C)ccc1C(=O)/C=C/c1ccc(F)cc1 | inactive | – | – | – | – | – | –
26 | COc1cc(OCC=C(C)C)ccc1C(=O)/C=C/c1ccco1 | inactive | – | – | – | – | – | –
27 | CC(=O)Oc1cc(OCC=C(C)C)ccc1C(=O)/C=C/c1ccccc1 | inactive | – | – | – | – | – | –
28 | COc1ccc(/C=C/C(=O)c2ccc(OCC=C(C)C)cc2OC)cc1 | inactive | – | – | – | – | – | –
29 | C#CCOc1ccc(C(=O)/C=C/c2ccc(F)cc2)c(OCC#C)c1 | – | 12.5 | 600 | 48 | 48 | 600 | selectivity ratio [10]: 3; IC50 (Leishmania donovani [11]): 4.5 µM; selectivity ratio [12]: 3; IC50 (Leishmania tropica): 13 µM; Kd [13]: 2400 nM; IC50 (Leishmania infantum): 1600 nM; IC50 (Leishmania major): 10 µM
30 | C#CCOc1ccc(C(=O)/C=C/c2ccc(Br)cc2)c(OC)c1 | – | 21.5 | 100 | 4.6 | 4.6 | 100 | –
31 | COc1cc(OCC=C(C)C)ccc1C(=O)/C=C/c1cc(OC)c(OC)c(OC)c1 | – | 11 | 40 | 3.6 | 2.3 | 25 | –
32 | CC(C)=CCOc1ccc(C(=O)/C=C/c2ccccc2)c(OCC=C(C)C)c1 | inactive | – | – | – | – | – | –
